# Target: T1, OR8D1 (Homo sapiens) (UniProt Q8WZ84)
# T1 sequence (whole entry): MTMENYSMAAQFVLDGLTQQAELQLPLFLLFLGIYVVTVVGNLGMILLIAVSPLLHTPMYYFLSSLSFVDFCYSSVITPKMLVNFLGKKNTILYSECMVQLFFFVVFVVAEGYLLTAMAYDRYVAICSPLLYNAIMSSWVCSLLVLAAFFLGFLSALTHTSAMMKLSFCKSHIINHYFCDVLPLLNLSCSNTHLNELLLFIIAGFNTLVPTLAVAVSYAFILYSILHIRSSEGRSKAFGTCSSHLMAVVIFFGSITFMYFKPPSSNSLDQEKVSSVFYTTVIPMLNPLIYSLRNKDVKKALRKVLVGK
# Conditions: stereoisomer not certain
# Procedure, shortened: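 Each entry records the cell line, G-protein, co-transfected protein and tags used. Methods varied with the source, often transient luciferase assays in mammalian cell lines. A receptor–molecule pair is called responsive (active) if the original authors judged its signal statistically different from baseline and non-responsive (inactive) otherwise.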
row,SMILES,odorant receptor agonist call
1,CCOC(C)=O,inactive
2,CSSSC,inactive
3,CCC=CCCC=CCO,inactive
4,C=CC(=O)CCCCC,inactive
5,O=c1ccc2ccccc2o1,inactive
6,CCCCCC=O,inactive
7,CC(C)CC=O,inactive
8,C=C(C)C1CC=C(C)CC1 (configuration not stated),inactive
9,CC(C)CCO,inactive
10,Cc1occc1S,inactive
11,CCCCCCCCC=CC=O,inactive
12,CCOC(=O)C=Cc1ccccc1,inactive
13,CCCCCCCC1CCCC(=O)O1 (configuration not stated),inactive
14,CC(C)=CC1CC(C)CCO1 (configuration not stated),inactive
15,CCCCCCCCCO,inactive
16,CCCCCCCC(=O)OCC,inactive
17,CCC(C)C=O (configuration not stated),inactive
18,CCC=O,inactive
19,CCC(=O)C1=NCCC1,inactive

row,SMILES,odorant receptor agonist call
1,CCc1cccc(O)c1,inactive
2,CCCSSSCCC,inactive
3,O=C(O)CCc1ccccc1,inactive
4,COc1ccc2ccc(=O)oc2c1,inactive
5,CC=CC(=O)C(C)CC (configuration not stated),inactive
6,CCCCCCC1CCC(=O)O1 (configuration not stated),inactive
7,CCCCCCO,inactive
8,CCC(=O)C(C)S (configuration not stated),inactive
9,CC1=CCC(C(C)C)C=C1 (configuration not stated),inactive
10,CCCSSSC,inactive
11,CCCC=CC=O,inactive
12,CCCCC=CC=CC=O,inactive
13,CCOC(=O)C(C)C,inactive
14,CCCCCC(=O)OCC,inactive
15,CCCCC(C)CCC(=O)O (configuration not stated),inactive
16,CCCCCCCC(C)=O,inactive
17,CC(=O)C(C)O (configuration not stated),inactive
18,OCCc1ccccc1,inactive
